Results taken from ChEMBL document CHEMBL4330098, “Identification of peptidomimetics as novel chemical probes modulating fibroblast growth factor 14 (FGF14) and voltage-gated sodium channel 1.6 (Nav1.6) protein-protein interactions” (Bioorg Med Chem Lett, 2019).
Active and inactive are the calls of the source. The calls are words filed in the database; no cut-off is given here. Residues, ends and D or L forms follow the SMILES beside them. *: point of attachment. Fmoc = O=C(OCC1c2ccccc2-c2ccccc21)*; Cbz = O=C(OCc1ccccc1)*; Boc = CC(C)(C)OC(=O)*; Bz = O=C(c1ccccc1)*

Columns and labels:
Type in all cases: cell-based
[1] = target: Sodium channel protein type 8 subunit alpha (Homo sapiens) (UniProt Q9UQD0); experiment: Inhibition of Nav1.6 (unknown origin) expressed in HEK293 cells assessed as V1/2 of steady-state of inactivation at 10 uM after 1 hr at -70 mV holding potential by whole cell patch clamp method (reference value: […])
Sodium channel protein type 8 subunit alpha (Homo sapiens), sequence (Q9UQD0 whole entry, looked up): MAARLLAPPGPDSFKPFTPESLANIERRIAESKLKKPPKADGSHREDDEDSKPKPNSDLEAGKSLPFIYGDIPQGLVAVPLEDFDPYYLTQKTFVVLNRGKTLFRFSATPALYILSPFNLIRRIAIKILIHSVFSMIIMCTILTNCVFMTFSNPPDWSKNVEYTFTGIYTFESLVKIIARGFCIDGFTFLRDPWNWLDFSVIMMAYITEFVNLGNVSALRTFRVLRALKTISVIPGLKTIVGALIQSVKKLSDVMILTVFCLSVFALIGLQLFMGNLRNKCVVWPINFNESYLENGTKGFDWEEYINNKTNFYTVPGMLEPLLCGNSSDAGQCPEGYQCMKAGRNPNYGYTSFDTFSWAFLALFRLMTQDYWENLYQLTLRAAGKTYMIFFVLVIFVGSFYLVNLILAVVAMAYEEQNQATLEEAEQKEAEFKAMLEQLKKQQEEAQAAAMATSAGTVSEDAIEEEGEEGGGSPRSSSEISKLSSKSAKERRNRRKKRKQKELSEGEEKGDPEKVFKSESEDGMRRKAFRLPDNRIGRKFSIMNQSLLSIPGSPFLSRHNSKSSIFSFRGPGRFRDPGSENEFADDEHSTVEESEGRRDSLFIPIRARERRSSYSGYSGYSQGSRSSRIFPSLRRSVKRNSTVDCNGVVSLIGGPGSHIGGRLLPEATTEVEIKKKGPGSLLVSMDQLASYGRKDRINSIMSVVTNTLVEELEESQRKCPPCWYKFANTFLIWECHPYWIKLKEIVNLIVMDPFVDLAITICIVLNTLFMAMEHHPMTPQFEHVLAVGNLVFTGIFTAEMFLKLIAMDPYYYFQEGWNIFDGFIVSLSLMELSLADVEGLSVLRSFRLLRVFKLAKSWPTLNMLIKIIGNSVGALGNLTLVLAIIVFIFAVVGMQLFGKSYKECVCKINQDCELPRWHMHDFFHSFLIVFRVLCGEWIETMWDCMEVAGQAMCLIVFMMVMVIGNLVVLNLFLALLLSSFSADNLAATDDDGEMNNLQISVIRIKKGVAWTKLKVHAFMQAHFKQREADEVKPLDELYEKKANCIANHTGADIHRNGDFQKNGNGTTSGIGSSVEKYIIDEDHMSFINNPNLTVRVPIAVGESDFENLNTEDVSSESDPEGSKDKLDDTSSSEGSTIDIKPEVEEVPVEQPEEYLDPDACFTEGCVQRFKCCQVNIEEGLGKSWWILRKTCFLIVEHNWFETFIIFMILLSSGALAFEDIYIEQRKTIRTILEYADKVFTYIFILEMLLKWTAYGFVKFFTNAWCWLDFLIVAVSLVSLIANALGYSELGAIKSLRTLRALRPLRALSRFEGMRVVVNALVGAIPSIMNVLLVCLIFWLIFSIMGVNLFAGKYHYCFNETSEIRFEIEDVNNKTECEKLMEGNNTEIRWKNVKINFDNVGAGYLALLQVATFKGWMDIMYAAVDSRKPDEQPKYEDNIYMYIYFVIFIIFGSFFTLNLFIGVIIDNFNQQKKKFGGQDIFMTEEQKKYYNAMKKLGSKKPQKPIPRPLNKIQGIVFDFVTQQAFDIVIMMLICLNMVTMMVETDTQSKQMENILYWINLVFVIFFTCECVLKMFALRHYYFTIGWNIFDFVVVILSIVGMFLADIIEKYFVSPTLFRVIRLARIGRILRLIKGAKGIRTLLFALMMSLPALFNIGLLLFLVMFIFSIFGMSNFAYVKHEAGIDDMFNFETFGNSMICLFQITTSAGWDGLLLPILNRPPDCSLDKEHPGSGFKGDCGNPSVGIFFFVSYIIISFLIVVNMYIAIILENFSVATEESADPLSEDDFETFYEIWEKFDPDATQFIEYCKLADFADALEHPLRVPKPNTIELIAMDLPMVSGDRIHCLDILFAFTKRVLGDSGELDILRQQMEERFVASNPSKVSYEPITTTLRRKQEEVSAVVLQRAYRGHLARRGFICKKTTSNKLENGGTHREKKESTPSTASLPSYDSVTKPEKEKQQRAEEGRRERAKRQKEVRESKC

HEK293 = experiment: Cytotoxicity against HEK293 cells assessed as reduction in cell viability at 50 uM by LDH release assay; conditions: human, hek293, 50 µM
How it was run: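 LDH release cytotoxicity assay in HEK293 cells, compounds given at 50 μM final. Read-out is % cytotoxicity. Data are mean ± S.E.M.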

[2] = target: Sodium channel protein type 8 subunit alpha (Homo sapiens) (UniProt Q9UQD0); experiment: Inhibition of Nav1.6 (unknown origin) expressed in HEK293 cells assessed as inactivation time constant at 10 uM after 1 hr at -70 mV holding potential by whole cell patch clamp method (reference value: 2.04 +/- 0.3 milliseconds)
[3] = target: Sodium channel protein type 8 subunit alpha (Homo sapiens) (UniProt Q9UQD0); experiment: Inhibition of Nav1.6 (unknown origin) expressed in HEK293 cells assessed as activation constant at 10 uM after 1 hr at -70 mV holding potential by whole cell patch clamp method (reference value: 3.4 +/- 0.2 mV)
[4] = target: Luciferin 4-monooxygenase (Photinus pyralis) (UniProt P08659); experiment: Effect on firefly luciferase activity expressed in HEK293 cells at 50 uM by luminescence assay
Luciferin 4-monooxygenase (Photinus pyralis), sequence (P08659 whole entry): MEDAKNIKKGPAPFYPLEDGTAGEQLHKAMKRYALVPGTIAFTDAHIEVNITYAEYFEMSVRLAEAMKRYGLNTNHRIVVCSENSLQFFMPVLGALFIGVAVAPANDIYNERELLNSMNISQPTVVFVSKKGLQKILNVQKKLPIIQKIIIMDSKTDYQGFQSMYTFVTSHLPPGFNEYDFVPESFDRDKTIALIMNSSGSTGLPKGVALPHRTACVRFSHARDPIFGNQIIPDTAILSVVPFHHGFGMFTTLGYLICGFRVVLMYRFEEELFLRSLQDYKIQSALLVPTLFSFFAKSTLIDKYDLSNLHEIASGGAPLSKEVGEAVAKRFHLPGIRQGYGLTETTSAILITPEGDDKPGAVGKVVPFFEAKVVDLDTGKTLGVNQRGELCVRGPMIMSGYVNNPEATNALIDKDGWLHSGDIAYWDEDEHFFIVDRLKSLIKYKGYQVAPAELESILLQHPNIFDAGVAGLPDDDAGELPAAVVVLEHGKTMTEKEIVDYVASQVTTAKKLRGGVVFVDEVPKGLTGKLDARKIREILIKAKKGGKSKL
How it was run: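 HEK293 cells transiently transfected with full-length Photinus (firefly) luciferase. Compounds dissolved in DMSO and diluted in medium to 50 μM final in 0.5% DMSO. Luminescence expressed as % of maximal, relative to 0.5% DMSO vehicle.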

[5] = target: T1, Fibroblast growth factor 14/SCN8A (Homo sapiens) (UniProt Q9UQD0+Q92915); experiment: Inhibition of Cluc-FGF14 (unknown origin)/CD4-Nav1.6-Nluc (unknown origin) protein-protein interaction using FGF14/NAV1.6 using HEK293 cells expressing FGF14/Nav1.6 by split luciferase complementation assay
T1 sequence (Q92915 whole entry, looked up): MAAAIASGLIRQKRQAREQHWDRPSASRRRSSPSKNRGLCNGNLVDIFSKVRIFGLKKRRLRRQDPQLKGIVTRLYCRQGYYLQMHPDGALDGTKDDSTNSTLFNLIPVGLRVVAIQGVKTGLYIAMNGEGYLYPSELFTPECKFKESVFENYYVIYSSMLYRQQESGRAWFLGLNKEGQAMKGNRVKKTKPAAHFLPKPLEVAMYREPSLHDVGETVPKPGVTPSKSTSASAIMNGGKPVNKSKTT
T1 sequence (Q9UQD0 whole entry, looked up): as the sequence (Q9UQD0 whole entry, looked up) above
How it was run: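 Split-luciferase complementation in HEK293 cells expressing Cluc-FGF14 and CD4-Nav1.6-Nluc. Five-point dose response at 1, 10, 25, 50 and 100 μM.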

[6] = target: T1, Fibroblast growth factor 14/SCN8A (Homo sapiens); experiment: Modulation of Cluc-FGF14 (unknown origin)/CD4-Nav1.6-Nluc (unknown origin) protein-protein interaction using FGF14/NAV1.6 using HEK293 cells expressing FGF14/Nav1.6 assessed as luminescent response at 50 uM by split luciferase complementation assay relative to control
How it was run: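 Split-luciferase complementation in HEK293 cells co-transfected with Cluc-FGF14 and CD4-Nav1.6-Nluc plasmids. Compounds in DMSO, diluted in medium to 50 μM final, 0.5% DMSO. Luminescence reported as % maximal vs 0.5% DMSO vehicle.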

Compound | V1/2 [1] [mV] | Activity (HEK293) | TIME [2] [h] | Kact [3] [mV] | Activity [4] | inhibition [5] | Activity [6] [%]
COC(=O)[C@H](CCCCNC(=O)OCC1c2ccccc2-c2ccccc21)NC(=O)[C@@H]1CCCN1C(=O)[C@H](CC(C)C)NC(=O)[C@H](Cc1ccccc1)NC(C)=O (Ac-FLPK(Fmoc)-OMe) | -57.7 | Non-Toxic | 5.69e-07 | 3.9 | inactive | Dose-dependent effect | –
CC(=O)N1CCC[C@H]1C(=O)N[C@@H](CC(C)C)C(=O)N[C@@H](CCCCNC(=O)OC(C)(C)C)C(N)=O (Ac-Pro-Leu-Lys(Boc)-NH2) | – | – | – | – | inactive | – | –
CC(C)C[C@H](NC(=O)[C@H](Cc1ccccc1)NC(=O)c1ccccc1)C(=O)N1CCC[C@H]1C(=O)N[C@@H](CCCCNC(=O)OC(C)(C)C)C(N)=O (Bz-FLPK(Boc)-NH2) | – | Non-Toxic | – | – | inactive | Dose-dependent effect | –
CC(C)C[C@H](NC(=O)[C@H](Cc1ccccc1)NC(=O)OCc1ccccc1)C(=O)N1CCC[C@H]1C(=O)N[C@@H](CCCCNC(=O)OC(C)(C)C)C(N)=O (Cbz-FLPK(Boc)-NH2) | – | – | – | – | inactive | – | –
COC(=O)[C@H](CCCCNC(=O)OCC1c2ccccc2-c2ccccc21)NC(=O)[C@@H]1CCCN1C(=O)[C@H](CC(C)C)NC(=O)[C@@H](N)Cc1ccccc1 (H-FLPK(Fmoc)-OMe) | – | – | – | – | inactive | – | 124
CC(C)C[C@H](N)C(=O)N1CCC[C@H]1C(=O)N[C@@H](CCCCN)C(N)=O (H-Leu-Pro-Lys-NH2) | – | Non-Toxic | – | – | inactive | – | 142
